The source of these data is ChEMBL document CHEMBL1150836, “Bioactive constituents of the roots of Cynanchum atratum” (2001).

Molecules are shown by their SMILES. In brackets after ≈: the same amount, converted by molar mass.

The subject of experiment [1] is RAW264.7. The experiment is described as follows: Antiinflammatory activity in LPS-stimulated mouse RAW264.7 cells assessed as inhibition of TNFalpha formation at 30 uM pretreated 1 hr before LPS challenge measured after 24 hrs by enzyme immunoassay. The experiment is classed as functional. In a few lines: (§1)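 RAW 264.7 cells, 2 × 10⁵ per well in DMEM with 5% FCS and penicillin/streptomycin, adhered overnight. Pretreated 1 h at 37 °C with drug (0.5% DMSO vehicle; dexamethasone reference), then LPS (E. coli 0111:B4) 1 μg/mL for 24 h. TNF-α in the collected medium, stored at −70 °C, quantified by EIA kit.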

The subject of experiment [2] is N9. The experiment is described as follows: Antiinflammatory activity in LPS/IFN-gamma-stimulated mouse N9 cells assessed as inhibition of TNFalpha formation at 30 uM pretreated 1 hr before LPS/IFNgamma challenge measured after 24 hrs by enzyme immunoassay.
The nature of experiment [3]: Cytotoxicity against mouse 212 cells after 6 days by MTT assay. The experiment is classed as functional. As to conditions: 144 h, read-out: ED50 (the source's name). In a few lines: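 Ha-ras-transformed NIH/3T3 line (212), kept in MEM alpha with 10% calf serum and antibiotics. Assay medium had 10 mM HEPES pH 7.3. (1–3) × 10³ cells seeded, attached 6 h, then exposed to a range of drug concentrations for 6 days at 37 °C. MTT 4 h, DMSO solubilisation, A550.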

For experiment [4], the system named is N9. The experiment is described as follows: Antiinflammatory activity in LPS/IFN-gamma-stimulated mouse N9 cells assessed as inhibition of TNFalpha formation at 10 uM pretreated 1 hr before LPS/IFNgamma challenge measured after 24 hrs by enzyme immunoassay.
The test system of experiment [5] is RAW264.7. In words: Antiinflammatory activity in LPS-stimulated mouse RAW264.7 cells assessed as inhibition of TNFalpha formation at 10 uM pretreated 1 hr before LPS challenge measured after 24 hrs by enzyme immunoassay. The format is functional. The gist of the method:
as §1

The next experiment has as its system HT-3. The experiment is described as follows: Cytotoxicity against human HT3 cells after 6 days by MTT assay. The format is functional. As to conditions: HT-3, 144 h, read-out: ED50 (the source's name). In a few lines:
(§2)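 Cells grown in DMEM with 10% FBS, 2 mM glutamine and penicillin/streptomycin. (1–3) × 10³ cells seeded per well, attached 6 h, then given fresh medium with 10 mM HEPES pH 7.3 and a range of drug concentrations at 37 °C, CO₂, for 6 days. MTT (1 mg/mL in PBS) added for 4 h, formazan dissolved in DMSO, absorbance read at 550 nm.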

For another experiment, the system named is Ca-Ski. In words: Cytotoxicity against human CaSki cells after 6 days by MTT assay. The experiment is classed as functional. As to conditions: 144 h, read-out: ED50 (the source's name). The gist of the method:
as §2

In a further experiment the test system is SiHa. In words: Cytotoxicity against human SiHa cells after 6 days by MTT assay. As to conditions: 144 h, read-out: ED50 (the source's name). The experiment is classed as functional. The gist of the method:
as §2

A short description of experiment [6]: Cytotoxicity against human PLC/PRF/5 cells after 6 days by MTT assay. The experiment is classed as functional. As to conditions: PLC-PRF-5, 144 h, read-out: ED50 (the source's name). The gist of the method:
as §2

Another experiment concerns T-24. The experiment is described as follows: Cytotoxicity against human T24 cells after 6 days by MTT assay. The format is functional. As to conditions: T-24, 144 h, read-out: ED50 (the source's name). In a few lines: as §2

As for `CC(=O)c1ccc(O)c(O)c1`, the inhibition at 30 µM was -29.2% in the experiment with RAW264.7 [1] and -21.5% with N9 [2].
For `CO[C@@H]1[C@@H](O)[C@H](O[C@H]2CC[C@@]3(C)C(=CC[C@@H]4C(=O)O[C@@H]5CO[C@]6(C)OC=C(CC[C@@H]43)[C@H]56)C2)O[C@H](C)[C@H]1O[C@H]1C[C@H](OC)[C@@H](O[C@H]2C[C@H](OC)[C@H](O)[C@@H](C)O2)[C@H](C)O1`, the inhibition at 30 µM in the experiment on RAW264.7 [1] was 33.7%; with N9 [2], 30.9%. The EC50 in experiment [3] turned out to be 0.96 µg/mL (≈ 1.19 µM).
With `CO[C@@H]1[C@@H](O)[C@H](O[C@H]2CC[C@@]3(C)C(=CC[C@@H]4C(=O)O[C@@H]5CO[C@]6(C)OC=C(CC[C@@H]43)[C@H]56)C2)O[C@H](C)[C@H]1O`, the figures for the inhibition at 10 µM in the experiment on N9 [4] and in the experiment on RAW264.7 [5] were 3.2% and 29.5%, respectively.
As to `COc1cc(C(C)=O)ccc1O` [APOCYNIN], the figures for the inhibition at 30 µM with RAW264.7 [1] and in the experiment on N9 [2] were -19.8% and -22.6%, respectively.
For the compound `CO[C@@H]1[C@@H](O)[C@H](O[C@H]2CC[C@@]3(C)C(=CC[C@@H]4C(=O)O[C@@H]5CO[C@]6(C)OC(=O)/C(=C/C[C@@H]43)[C@H]56)C2)O[C@H](C)[C@H]1O[C@H]1C[C@H](OC)[C@@H](O[C@H]2C[C@H](OC)[C@H](O)[C@@H](C)O2)[C@H](C)O1` [ATRATOGLAUCOSIDE B], the EC50 (in the experiment on HT-3; in the experiment on Ca-Ski; in the experiment on SiHa; in experiment [6]; in experiment [3]; in the experiment on T-24) was greater than 4 µg/mL each time.
On to `C[C@@H]1C[C@H]2[C@@H]3CCC4=CC(=O)C=C[C@]4(C)[C@@]3(F)[C@@H](O)C[C@]2(C)[C@@]1(O)C(=O)CO` [DEXAMETHASONE], for which the results for the inhibition at 10 µM in the experiment on N9 [4] and in the experiment with RAW264.7 [5] were 82% and 49.9%, respectively.
